Data reported in ChEMBL document CHEMBL1806409, “Design, synthesis and biological evaluation of novel 4-thiazolidinones containing indolin-2-one moiety as potential antitumor agent” (Eur J Med Chem, 2011).

Key:
MDA-MB-231 = test: Cytotoxicity against human MDA-MB-231 cells assessed as cell growth inhibition after 72 hrs by MTT assay; type: functional, cell-based; conditions: MDA-MB-231, 72 h
Outline: (§1)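 Cancer lines grown in MEM with 10% FBS. About 4 × 10³ cells/well were seeded in MEM and incubated 24 h at 37 °C, 5% CO₂. Compounds were then added at final concentrations and exposure ran 72 h. MTT was added for 4 h at 37 °C and formazan dissolved in DMSO. Absorbance was read at 492 nm against a 630 nm reference. IC50 is the average of three determinations.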

HT-29 [1] = test: Cytotoxicity against human HT-29 cells assessed as cell growth inhibition after 72 hrs by MTT assay; type: functional, cell-based; conditions: HT-29, 72 h; outline: as §1
NCI-H460 = test: Cytotoxicity against human H460 cells assessed as cell growth inhibition after 72 hrs by MTT assay; type: functional, cell-based; conditions: NCI-H460, 72 h; outline: as §1
SMMC-7721 = test: Cytotoxicity against human SMMC7721 cells assessed as cell growth inhibition after 72 hrs by MTT assay; type: functional, cell-based; conditions: SMMC-7721, 72 h; outline: as §1
WI-38 [2] = test: Cytotoxicity against human WI38 cells assessed as cell growth inhibition after 72 hrs by MTT assay; type: cell-based; conditions: WI-38, 72 h
Outline: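 WI-38 normal human fetal lung fibroblasts were seeded at about 4 × 10³ cells/well and held 24 h at 37 °C, 5% CO₂, then exposed to compounds for 72 h. MTT was given for 4 h at 37 °C and formazan dissolved in DMSO. A492 was read with a 630 nm reference, and IC50 was averaged from three runs.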

WI-38 [3] = test: Selectivity index, ratio of IC50 for human WI38 cells to IC50 for human H460 cells; type: functional
Outline: (§2)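 The index is the IC50 in WI-38 normal fibroblasts divided by the IC50 in the cancer line (H460 or HT-29). Each IC50 comes from a 72 h MTT growth-inhibition assay averaged over three determinations.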

HT-29 [4] = test: Selectivity index, ratio of IC50 for human WI38 cells to IC50 for human HT-29 cells; type: functional; outline: as §2

Row | SMILES | IC50 (MDA-MB-231) [µM] | IC50 (HT-29 [1]) [µM] | IC50 (NCI-H460) [µM] | IC50 (SMMC-7721) [µM] | IC50 (WI-38 [2]) [µM] | Ratio IC50 (WI-38 [3]) | Ratio IC50 (HT-29 [4])
1 | CN(C)CCN1C(=O)/C(=C/c2ccc(O)cc2)SC1=S | 84.2 | 59.7 | 46.1 | – | – | – | –
2 | Cc1ccc2c(c1)/C(=c1/sc(=Cc3ccc4c(c3)OCO4)c(=O)n1CCN(C)C)C(=O)N2 | 8.1 | 1.03 | 4.03 | – | – | – | –
3 | CN(C)CCn1c(=O)c(=Cc2ccc3c(c2)OCO3)s/c1=C1\C(=O)Nc2cc(F)ccc21 | 2.42 | 1.36 | 2.81 | – | – | – | –
4 | CN(C)CCn1c(=O)c(=Cc2ccc(O)cc2)s/c1=C1\C(=O)Nc2ccccc21 (mixture of isomers) | 4.28 | 1.39 | 0.98 | – | – | – | –
5 | Cc1ccc2c(c1)/C(=c1/sc(=Cc3ccc(O)cc3)c(=O)n1CCN(C)C)C(=O)N2 (mixture of isomers) | 1.32 | 2.29 | 1.77 | – | – | – | –
6 | COc1cc(C=c2s/c(=C3\C(=O)Nc4ccc(F)cc43)n(CCN(C)C)c2=O)cc(OC)c1OC (mixture of isomers) | 1.9 | 2.53 | 1.7 | 6.06 | 8.1 | – | –
7 | CCN(CC)CCCn1c(=O)c(=Cc2ccc3c(c2)OCO3)s/c1=C1\C(=O)Nc2ccccc21 (mixture of isomers) | 1.12 | 0.91 | 1.02 | 3.41 | 3.93 | – | –
8 | CCN(CC)CCCn1c(=O)c(=Cc2ccc3c(c2)OCO3)s/c1=C1\C(=O)Nc2ccc(C)cc21 (mixture of isomers) | 3.1 | 2.11 | 1.86 | – | – | – | –
9 | CCN(CC)CCCn1c(=O)c(=Cc2ccc3c(c2)OCO3)s/c1=C1\C(=O)Nc2ccc(F)cc21 (mixture of isomers) | 0.77 | 0.025 | 0.075 | 1.95 | 6.98 | 93 | 279
10 | CCN(CC)CCCn1c(=O)c(=Cc2ccc3c(c2)OCO3)s/c1=C1\C(=O)Nc2cc(F)ccc21 (mixture of isomers) | 4.13 | 0.19 | 1.91 | 4.02 | 8.3 | – | –
11 | CCN(CC)CCCn1c(=O)c(=Cc2ccc3c(c2)OCO3)s/c1=C1\C(=O)Nc2ccc(Cl)cc21 (mixture of isomers) | 3.13 | 0.437 | 1 | 3.12 | 3.32 | – | –
12 | CCN(CC)CCCn1c(=O)c(=Cc2ccc(F)c(F)c2)s/c1=C1\C(=O)Nc2ccc(F)cc21 (mixture of isomers) | 1.22 | 0.64 | 1.3 | 3.07 | 4.3 | – | –
13 | CCN(CC)CCCn1c(=O)c(=Cc2ccc(F)c(F)c2)s/c1=C1\C(=O)Nc2cc(F)ccc21 (mixture of isomers) | 2.9 | 0.028 | 1.12 | 5.33 | 4.45 | – | –
14 | CCN(CC)CCCn1c(=O)c(=Cc2ccc(F)cc2F)s/c1=C1\C(=O)Nc2ccccc21 (mixture of isomers) | > 200 | > 200 | 5.47 | – | – | – | –
15 | CCN(CC)CCCn1c(=O)c(=Cc2ccc(F)cc2F)s/c1=C1\C(=O)Nc2cc(F)ccc21 (mixture of isomers) | 2.1 | 1.52 | 2.33 | – | – | – | –
16 | CCN(CC)CCCn1c(=O)c(=Cc2ccc(F)cc2F)s/c1=C1\C(=O)Nc2ccc(Cl)cc21 (mixture of isomers) | > 200 | > 200 | 6.1 | – | – | – | –
17 | CCN(CC)CCCn1c(=O)c(=Cc2cc(OC)c(OC)c(OC)c2)s/c1=C1\C(=O)Nc2ccccc21 (mixture of isomers) | 2.39 | 1.97 | 1.67 | – | – | – | –
18 | CCN(CC)CCCn1c(=O)c(=Cc2cc(OC)c(OC)c(OC)c2)s/c1=C1\C(=O)Nc2ccc(C)cc21 (mixture of isomers) | > 200 | > 200 | 2.67 | – | – | – | –
19 | CCN(CC)CCCn1c(=O)c(=Cc2cc(OC)c(OC)c(OC)c2)s/c1=C1\C(=O)Nc2ccc(F)cc21 (mixture of isomers) | > 200 | > 200 | 0.78 | 2.21 | 2.02 | – | –
20 | CN(C)CCn1c(=O)c(=Cc2ccc(O)cc2)s/c1=C1\C(=O)Nc2ccc(F)cc21 (mixture of isomers) | 4.2 | 1.48 | 1.27 | – | – | – | –

Row | SMILES | IC50 (MDA-MB-231) [µM] | IC50 (HT-29 [1]) [µM] | IC50 (NCI-H460) [µM] | IC50 (SMMC-7721) [µM] | IC50 (WI-38 [2]) [µM] | Ratio IC50 (WI-38 [3]) | Ratio IC50 (HT-29 [4])
21 | CN(C)CCn1c(=O)c(=Cc2ccc(O)cc2)s/c1=C1\C(=O)Nc2cc(F)ccc21 (mixture of isomers) | 3.45 | 2.27 | 1.43 | – | – | – | –
22 | CN(C)CCn1c(=O)c(=Cc2ccc(O)cc2)s/c1=C1\C(=O)Nc2ccc(Cl)cc21 (mixture of isomers) | 3.25 | 2.46 | 2.03 | – | – | – | –
23 | CN(C)CCn1c(=O)c(=Cc2ccc(O)cc2)s/c1=C1\C(=O)Nc2ccc(Br)cc21 (mixture of isomers) | 2.52 | 1.92 | 1.11 | – | – | – | –
24 | COc1ccc(C=c2s/c(=C3\C(=O)Nc4cc(F)ccc43)n(CCN(C)C)c2=O)cc1 (mixture of isomers) | 2.09 | 2.3 | 2.2 | – | – | – | –
25 | CN(C)CCn1c(=O)c(=Cc2ccc(F)c(F)c2)s/c1=C1\C(=O)Nc2ccc(F)cc21 (mixture of isomers) | 9.48 | 3.09 | 44.7 | – | – | – | –
26 | CN(C)CCn1c(=O)c(=Cc2ccc(F)c(F)c2)s/c1=C1\C(=O)Nc2cc(F)ccc21 (mixture of isomers) | 25 | 12.1 | 6.4 | – | – | – | –
27 | Cc1ccc2c(c1)/C(=c1/sc(=Cc3ccc(F)c(F)c3)c(=O)n1CCN(C)C)C(=O)N2 (mixture of isomers) | > 200 | 7.43 | 59.7 | – | – | – | –
28 | CN(C)CCn1c(=O)c(=Cc2ccc(F)cc2F)s/c1=C1\C(=O)Nc2cc(F)ccc21 (mixture of isomers) | 8.44 | 6.46 | 3.2 | – | – | – | –
29 | COc1ccc(C=c2s/c(=C3\C(=O)Nc4ccc(Cl)cc43)n(CCN(C)C)c2=O)c(OC)c1 (mixture of isomers) | 3.83 | 1.53 | 10.6 | – | – | – | –
30 | COc1ccc(C=c2s/c(=C3\C(=O)Nc4cc(F)ccc43)n(CCN(C)C)c2=O)c(OC)c1 (mixture of isomers) | 4.83 | 0.868 | 20.5 | 6.81 | 3.01 | – | –
31 | COc1ccc(OC)c(C=c2s/c(=C3\C(=O)Nc4cc(F)ccc43)n(CCN(C)C)c2=O)c1 (mixture of isomers) | 14.5 | 4.45 | 7.15 | – | – | – | –
32 | COc1ccc(OC)c(C=c2s/c(=C3\C(=O)Nc4ccccc43)n(CCN(C)C)c2=O)c1 (mixture of isomers) | 21 | 96 | 63.7 | – | – | – | –
33 | CN(C)CCn1c(=O)c(=Cc2ccc3c(c2)OCO3)s/c1=C1\C(=O)Nc2ccccc21 (mixture of isomers) | 3.23 | 0.7 | 0.82 | 2.74 | 1.77 | – | –
34 | CCN(CC)CCCn1c(=O)c(=Cc2cc(OC)c(OC)c(OC)c2)s/c1=C1\C(=O)Nc2cc(F)ccc21 (mixture of isomers) | > 200 | > 200 | 1.41 | – | – | – | –
35 | CCN(CC)CCCn1c(=O)c(=Cc2cc(OC)c(OC)c(OC)c2)s/c1=C1\C(=O)Nc2ccc(Cl)cc21 (mixture of isomers) | > 200 | > 200 | 2.99 | – | – | – | –
36 | CCN(CC)CCCn1c(=O)c(=Cc2ccc(O)cc2)s/c1=C1\C(=O)Nc2ccc(C)cc21 (mixture of isomers) | 1.81 | 0.77 | 0.26 | 5.09 | 5.75 | – | –
37 | CCN(CC)CCCn1c(=O)c(=Cc2ccccc2O)s/c1=C1\C(=O)Nc2ccccc21 (mixture of isomers) | > 200 | > 200 | > 200 | – | – | – | –
38 | CCN(CC)CCCn1c(=O)c(=Cc2ccccc2O)s/c1=C1\C(=O)Nc2ccc(C)cc21 (mixture of isomers) | 15.9 | 8.07 | 11.3 | – | – | – | –
39 | CCN(CC)CCCn1c(=O)c(=Cc2ccccc2O)s/c1=C1\C(=O)Nc2ccc(Br)cc21 (mixture of isomers) | 19.9 | 18.1 | 51.7 | – | – | – | –
40 | CCN(CC)CCNC(=O)c1c(C)[nH]c(/C=C2\C(=O)Nc3ccc(F)cc32)c1C [SUNITINIB] | 3.7 | 1.3 | 2.7 | 6.47 | 8.56 | – | –
